Rows were chosen to be rich in hits. Some 2.3% of all compounds tested hit in one or more screens of this group.
NadD inh: blocks S. aureus nicotinate mononucleotide adenylyltransferase. purified NadD enzyme, colorimetric absorbance read-out. inhibition, % at 20 µM. 360,000 compounds, 0.78% hits. AID 602399; in the data active = inhibition above about 26%
SUMO1-SIM PPI: modulators of human SUMO1-mediated protein-protein interactions. SUMO1 binding to a labelled peptide, TR-FRET, 1 h. inhibition, % at 20 µM. 360,000 compounds, 0.33% hits; in the data active = inhibition above about 37%
Scp1 inh: Scp-1 (human) phosphatase inhibition | inhibition, % at 20 µM | Q9GZU7 | AID 493091 | Recombinant Scp1, phosphopeptide, malachite green phosphate absorbance | 340,000 compounds, 0.88% hits;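 active = inhibition above about 50% at 20 µM, limit read from the data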
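Material – SCP-1 phosphatase catalytic domain, residues 76-261 · Buffer or medium – Acidic Tris acetate buffer with magnesium and detergent · Also added – Phospho 17-mer peptide substrate · Compound – single 20 µM dose, 1% DMSO · Times – 45 min room-temperature reaction, 5 min colour, 30 min stabiliser · Technique – Phosphate-binding colour reagent, absorbance read at 630 nm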
LMPTP block: blocks human LMPTP phosphatase | recombinant LMPTP-A, OMFP fluorogenic substrate, fluorescence intensity | AID 651560 | inhibition, % at 20 µM | P24666 | 360,000 compounds, 0.22% hits;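 active = compounds that cut the enzyme signal by at least half of the control window in the single-dose screen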
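Test system – LMPTP-A phosphatase enzyme · Quantity – 0.625 nM LMPTP-A final · Reagent – OMFP substrate, 400 µM final · Dosing – one test concentration per compound, 20 µM, with 3% DMSO overall · Timing – 50 min enzyme reaction at room temperature, protected from light · Detection – fluorescence intensity · Controls – substrate-only low control, DMSO enzyme-plus-substrate high control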
STEP inh: STEP (human) phosphatase inhibition; 360,000 compounds, 0.25% hits; inhibition, % at 20 µM; P54829; AID 588621; recombinant STEP, OMFP fluorogenic substrate, fluorescence;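 active = inhibition at 20 µM, scaled per plate between control wells, above about 37%, limit read from the data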
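System: isolated STEP enzyme; schedule: 20 min enzyme reaction at room temperature, protected from light; medium: Bis-Tris buffer pH 6.0, 2.5 mM DTT, 0.005% Tween 20; signal: fluorescence, 480/540 nm; dosing: single compound dose of 20 µM, 1% DMSO final; also added: OMFP substrate, 25 µM final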
DNMT1 block: blocks human DNA methyltransferase DNMT1; AID 588458; DNMT1 molecular beacon, Hinp1I cleavage, fluorescence; 360,000 compounds, 0.83% hits; inhibition (reported as % activation of signal), % at 10 µM; P26358; in the data active = inhibition above about 50%
Target sequence (P26358 504-1616 limits assumed): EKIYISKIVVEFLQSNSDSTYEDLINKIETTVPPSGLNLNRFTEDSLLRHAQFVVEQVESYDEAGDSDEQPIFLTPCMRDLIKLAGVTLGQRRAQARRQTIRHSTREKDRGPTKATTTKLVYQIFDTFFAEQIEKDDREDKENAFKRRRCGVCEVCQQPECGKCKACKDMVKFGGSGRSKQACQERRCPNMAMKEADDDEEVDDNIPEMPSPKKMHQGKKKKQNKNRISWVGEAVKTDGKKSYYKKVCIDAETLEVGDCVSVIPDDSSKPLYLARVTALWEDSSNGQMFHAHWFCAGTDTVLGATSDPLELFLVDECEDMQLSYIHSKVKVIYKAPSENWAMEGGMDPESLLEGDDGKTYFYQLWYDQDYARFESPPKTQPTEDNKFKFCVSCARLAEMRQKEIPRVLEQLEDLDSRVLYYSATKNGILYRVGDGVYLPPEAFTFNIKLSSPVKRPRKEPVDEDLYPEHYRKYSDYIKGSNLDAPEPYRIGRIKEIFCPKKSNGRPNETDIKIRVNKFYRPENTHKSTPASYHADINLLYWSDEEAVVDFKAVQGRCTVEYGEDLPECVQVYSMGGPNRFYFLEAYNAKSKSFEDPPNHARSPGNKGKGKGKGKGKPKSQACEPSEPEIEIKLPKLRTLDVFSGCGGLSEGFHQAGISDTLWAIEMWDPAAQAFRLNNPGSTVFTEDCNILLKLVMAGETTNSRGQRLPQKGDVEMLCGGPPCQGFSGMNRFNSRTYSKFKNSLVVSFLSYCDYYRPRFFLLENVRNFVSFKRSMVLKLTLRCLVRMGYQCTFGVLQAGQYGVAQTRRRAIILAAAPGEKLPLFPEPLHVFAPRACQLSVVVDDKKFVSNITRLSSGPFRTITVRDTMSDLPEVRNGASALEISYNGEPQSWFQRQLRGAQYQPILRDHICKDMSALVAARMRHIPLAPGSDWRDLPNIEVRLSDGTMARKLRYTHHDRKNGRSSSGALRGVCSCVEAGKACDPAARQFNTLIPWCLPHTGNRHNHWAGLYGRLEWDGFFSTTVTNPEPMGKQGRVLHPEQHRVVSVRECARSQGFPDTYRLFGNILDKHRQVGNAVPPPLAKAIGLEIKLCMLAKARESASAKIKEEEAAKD
Numbers stand for hits; 0 = inactive; - = not tested or not shown; ! = repeats disagree.

SMILES	NadD inh	SUMO1-SIM PPI	Scp1 inh	LMPTP block	STEP inh	DNMT1 block
C#CCOCCOCCOCCNc1nc(N2CCN(C(=O)CCCCCCCCCCNC(=O)[C@@H](CCC(=O)O)n3cc(CCCCCN)nn3)CC2)nc(N2CCN(C(=O)CCCCCCCCCCNC(=O)[C@H](CCCCN)n3cc(C[C@@H](C)CC)nn3)CC2)n1	36	0	0	0	0	0
CCC1=Nc2cc(C(=O)NCCCN3CCN(C)CC3)ccc2Sc2ccccc21	0	0	0	0	0	0
Nc1nonc1-n1nnc(C(=O)N/N=C/c2ccco2)c1CSc1ccccc1	0	0	0	0	0	0
N#CC1=C(N)OC2=C(CC/C2=C\c2ccccc2)C1c1ccccc1 (centres undefined)	33	0	0	0	0	0
C(=C\c1nc(N2CCCCCC2)c2ccccc2n1)/c1ccccc1	0	0	0	56	0	0
O=C(/C=C/c1ccco1)NCC(=O)N/N=C/c1ccc(Cl)cc1	0	0	0	0	0	0
CCOC(=O)C1=C(C)NC(C)=C(C(=O)OCC)C1c1ccncc1	0	0	-	0	0	0
O=C(NN=C(Cc1ccccc1)Cc1ccccc1)C1CC1	0	0	0	0	0	0
CN(C(=O)CSc1nncc2ccccc12)c1ccccc1	0	0	0	0	0	0
O=C(NC1(O)C(=O)c2ccccc2C1=O)c1c(Cl)cccc1Cl	0	0	0	0	0	53
COc1ccc(NC(=S)NCc2cccnc2)cc1OC	0	0	0	0	0	0
COc1cc(C(=O)C(=O)c2ccc(OC)c(OC)c2)ccc1O	0	38	0	0	0	0
CC(C)c1ccc2[nH]c(O)c(N=NC(=O)c3cccc(S(=O)(=O)Nc4cccc(Cl)c4)c3)c2c1	34.8	0	0	0	0	0
N#Cc1ccc(-c2cn3c(n2)SCC3)cc1	0	0	0	0	0	0
CCOc1cc(-c2c(C#N)c(N)nc3c2CCc2ccccc2-3)ccc1O	0	0	0	0	0	0
OCCNc1nc(-c2ccccc2)c2cc(Br)ccc2n1	0	0	0	0	0	0
O=C(CSc1nc2ccccc2c(=O)n1Cc1ccco1)N1CCCCCC1	0	0	0	0	0	0
CCN1CCC2(CC1)N=C(c1ccc(F)cc1)C(=S)N2C(=O)c1ccc(C(C)(C)C)cc1	0	0	0	0	56	0
O=C(COC(=O)c1ccc(S(=O)(=O)NCc2ccco2)cc1)Nc1ccccc1	0	0	0	0	0	0
Cc1cccc(NC2=C/C(=N/S(=O)(=O)c3cccs3)c3ccccc3C2=O)c1	0	0	0	0	0	0
Cc1cc(C)c(C#N)c(SCC(=O)Nc2nonc2N)n1	0	46	0	0	0	0
COC(=O)c1ccc(Nc2nc(-c3ccncc3)nc3ccccc23)cc1	0	0	0	0	0	0
c1csc(C2Nc3cccc4cccc(c34)N2)c1	31	0	0	0	0	0
COc1ccc(C(C(=O)c2ccccc2)c2ccccc2)cc1 (centres undefined)	-	0	-	0	-	-
CCn1cc(C(=O)O)c(=O)c2cc(F)c(N3CCN(C(=O)Nc4ccccc4)CC3)cc21	0	0	0	51	0	0
SMILES	NadD inh	SUMO1-SIM PPI	Scp1 inh	LMPTP block	STEP inh	DNMT1 block
O=C(O)c1cccc2cccc(-c3c4ccc(=O)c(O)c-4oc4c(O)c(O)ccc34)c12	83	119	104	95	99	70
O=C(N/N=C/c1ccc(O)c(Br)c1)c1cc2c(ccc3ccccc32)o1	50	0	0	0	0	0
CC1=NN(c2nc(-c3ccc(C)cc3)cs2)C(=O)C1N=Nc1ccc2ccccc2c1 (centres undefined)	44	0	0	0	0	0
O=C(c1ccc(CSc2nc3ccncc3[nH]2)cc1)N1CCCCCC1	0	0	0	0	0	0
Nc1c(N(CCCO)C(=O)CCCN2C(=O)c3cccc4cccc(c34)C2=O)c(=O)[nH]c(=O)n1Cc1ccccc1	0	0	0	0	0	0
Cc1c2c(=O)n(-c3nc4ccccc4s3)nc-2cc(O)n1Cc1ccccc1	42	0	0	0	0	0
O=C(Nc1cccnc1)C1Cc2c(-c3cccc(F)c3)ccnc2O1 (centres undefined)	0	0	-	0	0	0
Cn1c(CC(=O)NNC(=O)c2ccc(F)cc2Cl)nc2ccccc21	0	43	0	0	0	0
O=C(N/N=C\c1c(O)ccc2ccccc12)c1ccc(O)cc1	0	0	0	0	0	0
Cc1ccc(CN2CC(C(=O)N(Cc3nnc(-c4ccccc4Cl)o3)C3CC3)CC2=O)cc1 (centres undefined)	0	0	0	0	0	0
COc1ccc(Cl)cc1NC(=O)COC(=O)C1CCCCC1	0	0	0	0	0	0
COc1cc(CC(NC(C)=O)C(=O)NC2CCN(c3nc(C)cc(C)c3C#N)CC2)cc(OC)c1 (centres undefined)	0	42	0	0	0	0
Oc1ccc(N=Cc2ccc(O)c(O)c2)cc1	0	51	0	0	0	65
CCOC(=O)c1cc(-c2ccc(/C=C3/C(=O)NC(=O)C(C#N)=C3C)o2)ccc1Cl	38.6	0	81.2	0	0	0
COc1cc([N+](=O)[O-])cc(/C=C2/SC(=S)N(Cc3ccccc3)C2=O)c1O	0	64	0	0	0	0
Cc1oc2c(C)c3oc(=O)c(CCC(=O)O)c(C)c3cc2c1-c1ccccc1	0	38	0	0	0	0
O=C1c2cccc3cccc(c23)C(=O)C1(O)O	0	0	0	57	0	0
O=C(CN1C(=O)COc2ccccc21)Nc1ccc(N2CCOCC2)cc1	0	0	0	0	0	0
O=C(NCc1ccccc1)c1cc(C2COCCN2C(=O)C/C=C/c2ccccc2)on1 (centres undefined)	0	0	-	0	0	0
COc1ccc(-n2sc3ccc(F)cc3c2=O)cc1	0	0	81	0	0	0
Cc1cc(C)c(C)c(S(=O)(=O)N2CCC(C(=O)N3CCN(c4ccc(F)cc4)CC3)CC2)c1C	0	0	0	0	0	0
COc1ccccc1-c1cc(-c2ccccc2)nc(SC(C(N)=O)c2ccccc2)c1C#N (centres undefined)	36	0	0	0	0	0
Cc1ccc(NS(=O)(=O)c2ccc(Cl)c(N=Nc3c(O)[nH]c(=O)[nH]c3=O)c2)cc1Cl	31	0	0	0	0	0
C[C@@H](NC(=O)[C@@H]1CCCN1C(=O)[C@@H]1CCCN1)c1ccccc1	0	0	-	0	-	-
CCCCn1c(SCC(=O)NCc2ccco2)nnc1-c1ccco1	0	0	0	0	0	0
Cc1ccc(S(=O)(=O)NCCN2CCNC2=O)cc1	0	0	0	0	0	0
COc1ccc(OCC(=O)N/N=C/c2cccn2-c2cccc(C(=O)O)c2)cc1	0	0	0	0	0	53
CCOC(=O)C1(CCc2ccccc2)CCN(C(=O)C2CCOCC2)CC1	0	0	0	0	0	0
NN1C(=O)/C(=C\c2ccco2)SC1=S	0	0	0	0	0	52
CN(C)c1ccc(O)c2c1CC1CC3[C@@H](N(C)C)C(=O)C(C(N)=O)=C(O)[C@]3(O)C(=O)C1=C2O (some centres undefined)	0	0	0	0	0	90
